Compound activity as filed in PubChem BioAssay.
A1 apoptosis 2: blocks A1, raising caspase activity; MEF A1-2A-BIM cells, caspase-Glo luminescence, 3 h; percent of clofoctol response, DMSO zero; caspase activation, % (no concentration beside the values); 24,000 tested, under 10 active; AID 2465; in the data active = caspase activation above about 5.9%; inconclusive = no clear call, values can overlap the other calls; inactive = below about 2.2%
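Material: mouse embryonic fibroblasts co-expressing A1 and BIM (A1-2A-BIM), primed for A1 dependence / Quantity: 2500 cells/well / Buffer or medium: RPMI-1640 growth medium with 10% FBS / Doses: 50 nL compound per well, pinned / Schedule: 3 h compound exposure at 37 °C / Signal: Caspase-Glo luminescence (DEVD substrate) / Measure: Caspase-3/7 activation, seen as rise in luminescence signal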
INS-1E ATP HTS: INS-1E beta cell protection from cytokine death. AID 488910. 20,000 tested, 0.1% active. INS-1E cytokine-induced death, ATP luminescence, 48 h; normalised: neutral wells 0, positive control 100. protection from cytokine-induced ATP loss, % at 10 µM;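 active = mean replicate protection from cytokine-induced ATP loss at least 50% and at least 75% of replicates each reaching 50%; inconclusive = meets only one of the two criteria, mean or replicate share; inactive = fails both the mean and replicate share criteria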
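Test system: INS-1E rat cells | Quantity: 8000 cells per well | Medium: Phenol-red-free RPMI with 5% fetal bovine serum | Reagent: Cytokine cocktail of IFN-γ, TNF-α and IL-1β | Doses: One compound concentration, pin transfer | Timing: 48 h co-treatment, 10 min post-lysis read | Technique: Luminescent ATP assay (CellTiter-Glo)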
T cruzi HTS: intracellular Trypanosoma cruzi inhibition | 22,000 tested, 4.9% active | activity score (inhibition), % at 5.01 µM | intracellular Trypanosoma cruzi in host cells, plate reader; in the data active = activity score above about 55%; inconclusive = no clear call, values can overlap the other calls;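 also: parasites and compound incubated about four days before reading; 0% = median of neutral control wells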
The depositor's hits bear a star; ? = inconclusive; . = no result given. Many of the other results were omitted from the sample, so hits are more common in it than they were.

SMILES | A1 apoptosis 2 | INS-1E ATP HTS | T cruzi HTS
COc1ccc(CN(C)C[C@@H]2Oc3c(NC(=O)Nc4ccc(C(F)(F)F)cc4)cccc3C(=O)N([C@H](C)CO)C[C@@H]2C)cc1 | -2 | -36 | 81*
CC(C)NC(=O)Nc1cccc2c1O[C@H](CN(C)Cc1ccc(C(=O)Nc3ccccc3N)cc1)[C@H](C)CN([C@H](C)CO)C2=O | 0 | -5 | 51
C[C@@H]1CN([C@H](C)CO)C(=O)Cc2cc(NC(=O)Nc3cccc4ccccc34)ccc2O[C@@H]1CN(C)Cc1ccc(C(=O)Nc2ccccc2N)cc1 | -1 | . | .
COCCOC(=O)N1C(=O)[C@@]2(c3cc(C#CC4=CCCCC4)ccc31)[C@H](C(N)=O)[C@H]1C(=O)O[C@H](c3ccccc3)[C@H](c3ccccc3)N1[C@@H]2c1ccccc1OCCO | 0 | . | .
COc1ccc(CN(C)C[C@H]2Oc3ccc(NC(=O)C4CCCCC4)cc3CC(=O)N([C@H](C)CO)C[C@H]2C)cc1 | -1 | -6 | -1
C[C@H](CO)N1C[C@H](C)[C@@H](CN(C)Cc2ccc(Cl)c(Cl)c2)Oc2c(NC(=O)Nc3ccc(C(F)(F)F)cc3)cccc2C1=O | -1 | -40 | 82*
C[C@H](CO)N1C[C@H](C)[C@H](CN(C)C(=O)Nc2cccc3ccccc23)Oc2ncc(C#Cc3cccc(F)c3)cc2C1=O | . | . | 66*
C[C@H](CO)N1C[C@H](C)[C@H](CN(C)C)Oc2c(NC(=O)CCCCCC(=O)Nc3ccccc3N)cccc2C1=O | 0 | 17 | -56
Cc1noc(C)c1S(=O)(=O)Nc1ccc2c(c1)C(=O)N([C@@H](C)CO)C[C@@H](C)[C@H](CN(C)Cc1ccc3c(c1)OCO3)O2 | . | 0 | 1
O=S(=O)(NCCCO)c1ccc(Br)cc1 | 0 | . | .
COc1ccc(CN(C)C[C@@H]2Oc3ccc(NC(=O)Cc4ccccc4)cc3CC(=O)N([C@H](C)CO)C[C@H]2C)cc1 | -1 | 9 | 54
C[C@@H]1CN([C@H](C)CO)C(=O)c2cccc(NC(=O)Nc3ccc(C(F)(F)F)cc3)c2O[C@@H]1CN(C)CC1CC1 | 0 | -9 | -39
C[C@H](CO)N1C[C@H](C)[C@@H](CN(C)Cc2ccc(Oc3ccccc3)cc2)Oc2c(NC(=O)Nc3ccc4c(c3)OCO4)cccc2C1=O | . | -46 | 28
C[C@@H]1CN([C@H](C)CO)C(=O)Cc2cc(NS(=O)(=O)c3cccs3)ccc2O[C@@H]1CN(C)S(=O)(=O)c1ccc(Cl)cc1 | -1 | 4 | 72*
C[C@@H]1CN([C@@H](C)CO)C(=O)c2cc(NS(=O)(=O)c3cccs3)ccc2O[C@H]1CN(C)Cc1ccc(C(=O)Nc2ccccc2N)cc1 | 2 | -5 | 14
C[C@@H]1CN([C@H](C)CO)C(=O)Cc2cc(NC(=O)Nc3cccc4ccccc34)ccc2O[C@@H]1CN(C)Cc1ccc(Oc2ccccc2)cc1 | 1 | -16 | 69*
O=C(CCCCCCC(=O)N/N=C/c1cccnc1Br)NO | 1 | . | .
C[C@@H]1CN([C@H](C)CO)C(=O)Cc2cc(NS(=O)(=O)c3cccs3)ccc2O[C@@H]1CN(C)S(=O)(=O)c1ccccc1 | 0 | -1 | 59*
C[C@@H]1CN([C@H](C)CO)C(=O)c2cc(NC(=O)Nc3cccc4ccccc34)ccc2O[C@@H]1CN(C)Cc1ccc(Oc2ccccc2)cc1 | . | -20 | 29
O=C(NO)c1cccc(C(=O)N/N=C/c2cccc(OCCO)c2)c1 | -2 | -2 | -9
C[C@H]1CN([C@@H](C)CO)C(=O)Cc2cc(NC(=O)C3CCCCC3)ccc2O[C@H]1CN(C)Cc1ccc(Oc2ccccc2)cc1 | . | -27 | 29
Cc1ccc(O)c(/C=N/NC(=O)CCCCCCC(=O)Nc2ccccc2O)c1 | -1 | . | .
CC(C)(C)/C=N/NC(=O)CCCCCCC(=O)Nc1ccccc1O | 0 | 3 | -1
C[C@@H]1CN([C@@H](C)CO)C(=O)c2cccc(NC(=O)Nc3ccc(F)cc3)c2O[C@@H]1CN(C)Cc1ccc(C(=O)Nc2ccccc2N)cc1 | -4 | 19 | 70*
COc1ccc(CN(C)C[C@@H]2Oc3ccc(NC(=O)Nc4ccc(C(F)(F)F)cc4)cc3CC(=O)N([C@H](C)CO)C[C@@H]2C)cc1 | -1 | -89 | .
SMILES | A1 apoptosis 2 | INS-1E ATP HTS | T cruzi HTS
COc1ccc(/C=N/NC(=O)c2ccccn2)cc1O | -10 | -6 | -21
C[C@@H]1CN([C@@H](C)CO)C(=O)c2cc(NC(=O)Cc3cn(C)c4ccccc34)ccc2O[C@H]1CN(C)Cc1ccc(C(F)(F)F)cc1 | -2 | -24 | 82*
C[C@H]1CN([C@@H](C)CO)C(=O)c2cccc(NC(=O)Nc3ccc(C(F)(F)F)cc3)c2O[C@@H]1CN(C)C(=O)Nc1cccc2ccccc12 | 1 | -11 | 66*
COc1cccc(S(=O)(=O)N(C)C[C@@H]2Oc3ncc(C#CCN(C)C)cc3C(=O)N([C@H](C)CO)C[C@@H]2C)c1 | 0 | 2 | 15
C[C@@H]1CN([C@H](C)CO)C(=O)Cc2cc(NC(=O)Nc3ccc4c(c3)OCO4)ccc2O[C@@H]1CN(C)Cc1ccc(C(F)(F)F)cc1 | . | -25 | 76*
COc1ccc(S(=O)(=O)N(C)C[C@@H]2Oc3c(NC(=O)c4nc5ccccc5s4)cccc3C(=O)N([C@H](C)CO)C[C@@H]2C)cc1 | 0 | -50 | 70*
O=C(N/N=C/c1ccccc1)c1ccccn1 | -8 | 8 | -18
C[C@H](CO)N1C[C@H](C)[C@H](CN(C)Cc2ccc(Cl)c(Cl)c2)Oc2c(NC(=O)Nc3ccccc3)cccc2C1=O | 0 | -46 | 16
COc1ccc(S(=O)(=O)N(C)C[C@H]2Oc3c(NS(=O)(=O)c4cccs4)cccc3C(=O)N([C@@H](C)CO)C[C@@H]2C)cc1 | -1 | 1 | 8
O=C(NO)c1cccc(C(=O)N/N=C/c2ccc(-c3ccccc3)cc2)c1 | . | -3 | -3
C[C@H]1CN([C@@H](C)CO)C(=O)c2cc(NS(=O)(=O)c3ccc(F)cc3)ccc2O[C@H]1CN(C)Cc1ccc(C(F)(F)F)cc1 | . | . | 55*
COC(=O)CCCCCCC(=O)N/N=C/[C@@H](O)[C@@H](O)[C@H](O)[C@H](O)CO | 0 | -10 | -6
O=C(CCCCCCC(=O)N/N=C/C1=CCCCC1)NO | 0 | . | .
C[C@@H]1CN([C@H](C)CO)C(=O)c2cccc(NC(=O)Nc3ccc(C(F)(F)F)cc3)c2O[C@H]1CN(C)C(=O)Nc1cccc2ccccc12 | -1 | -17 | -4
COc1cc(/C=C/C=N/NC(=O)c2ccc(C(=O)NO)cc2)ccc1O | -1 | -4 | -9
C[C@@H]1CN([C@H](C)CO)C(=O)c2cccc(NS(=O)(=O)c3cccs3)c2O[C@@H]1CN(C)C(=O)Nc1ccc(C(F)(F)F)cc1 | 1 | -35 | 71*
C[C@@H]1CCCCO[C@@H](CN(C)CC2CCCCC2)[C@H](C)CN([C@@H](C)CO)C(=O)c2cc(NC(=O)Nc3cccc4ccccc34)ccc2O1 | 0 | . | .
O=C(NO)c1cccc(C(=O)N/N=C/c2ccc(B(O)O)cc2)c1 | -3 | -14 | -16
